ChEMBL document CHEMBL1144562, “Synthesis of a new class of 2-anilino substituted nicotinyl arylsulfonylhydrazides as potential anticancer and antibacterial agents” (2007)
Converted amounts (≈) assume the structure as drawn.

How the values were obtained:
[1] = test system: OVCAR-8; test: Antitumor activity against OVCAR8 cells; format: functional; settings: Homo sapiens
[2] = Antitumor activity against LOX IMV1 cells; format: functional; settings: Homo sapiens
[3] = test system: KM12; test: Antitumor activity against KM12 cells; format: functional; settings: Homo sapiens
[4] = test system: K562; test: Antitumor activity against K562 cells; format: functional; settings: Homo sapiens
[5] = test system: A498; test: Antitumor activity against A498 cells; format: functional; settings: Homo sapiens
[6] = test system: ACHN; test: Antitumor activity against ACHN cells; format: functional; settings: Homo sapiens
[7] = test system: MDA-MB-435; test: Antitumor activity against MDA-MB-435 cells; format: functional; settings: Homo sapiens
[8] = Antitumor activity against MALME 3M cells; format: functional; settings: Homo sapiens
[9] = test system: HCT-15; test: Antitumor activity against HCT15 cells; format: functional; settings: Homo sapiens
[10] = test system: SNB-75; test: Antitumor activity against SNB75 cells; format: functional; settings: Homo sapiens
Outline: (§1)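 Tested in the NCI 60-human-tumour-cell-line panel at five concentrations, in 10-fold dilutions from 10^-4 to 10^-8 M. Three parameters were taken from the dose-response data, each as log10 of the molar concentration: GI50 (50% net growth inhibition), TGI (total growth inhibition) and LC50 (50% net cell death).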

[11] = test system: Pseudomonas aeruginosa; test: Antibacterial activity against Pseudomonas aeruginosa MTCC 424 after 18 hrs; format: functional; settings: MTCC 424, 18 h
Outline: (§2)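 Disc diffusion (Kirby–Bauer) on Mueller-Hinton agar inoculated with fresh bacteria at 1-5 × 10^4 cfu mL-1. Compounds were dissolved in DMF at a range of concentrations, and discs were placed in triplicate. Plates were incubated at 30 °C for 18 h. MIC was taken as the lowest concentration giving no visible bacterial growth on the plate.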

[12] = test system: RXF 393; test: Antitumor activity against RXF393 cells; format: functional; settings: Homo sapiens
[13] = test system: MOLT-4; test: Antitumor activity against MOLT4 cells; format: functional; settings: Homo sapiens
[14] = test system: Bacillus subtilis; test: Antibacterial activity against Bacillus subtilis MTCC 441 after 18 hrs; format: functional; settings: MTCC 441, 18 h; outline: as §2
[15] = test system: U-251; test: Antitumor activity against U251 cells; format: functional; settings: Homo sapiens; outline: as §1
[16] = test system: MCF7; test: Antitumor activity against MCF7 cells; format: functional; settings: Homo sapiens
[17] = test system: Vibrio; test: Antibacterial activity against Vibrio species after 18 hrs; format: functional; outline: as §2
[18] = test system: UACC-257; test: Antitumor activity against UACC257 cells; format: functional; settings: Homo sapiens; outline: as §1
[19] = Antitumor activity against NCI-H322 cells; format: functional; settings: Homo sapiens
[20] = test system: SF-295; test: Antitumor activity against SF295 cells; format: functional; settings: Homo sapiens
[21] = test system: Hs-578T; test: Antitumor activity against HS578T cells; format: functional; settings: Homo sapiens
[22] = test system: HT-29; test: Antitumor activity against HT29 cells; format: functional; settings: Homo sapiens
[23] = test system: HOP-62; test: Antitumor activity against HOP62 cells; format: functional; settings: Homo sapiens
[24] = test system: SK-MEL-5; test: Antitumor activity against SK-MEL-5 cells; format: functional; settings: Homo sapiens; outline: as §1
[25] = test system: HCC 2998; test: Antitumor activity against HCC2998 cells; format: functional; settings: Homo sapiens
[26] = test system: SNB-19; test: Antitumor activity against SNB19 cells; format: functional; settings: Homo sapiens; outline: as §1
[27] = test system: A549; test: Antitumor activity against A549 cells; format: functional; settings: Homo sapiens
[28] = test system: CAKI-1; test: Antitumor activity against CAKI1 cells; format: functional; settings: Homo sapiens
[29] = test system: HCT-116; test: Antitumor activity against HCT116 cells; format: functional; settings: Homo sapiens
[30] = Antitumor activity against HL60 (TB) cells; format: functional, HL-60(TB); settings: Homo sapiens, HL-60
Outline: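 NCI 60-cell-line in vitro screen (leukaemia subpanel). Compound tested at five 10-fold dilutions from 10^-4 to 10^-8 M. Dose-response parameters: GI50 (concentration giving 50% net growth inhibition), TGI (total growth inhibition) and LC50 (50% net cell death), each reported as log10 of molar concentration.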

[31] = test system: 786-0; test: Antitumor activity against 786-0 cells; format: functional; settings: Homo sapiens
[32] = test system: EKVX; test: Antitumor activity against EKVX cells; format: functional; settings: Homo sapiens
[33] = test system: SF-268; test: Antitumor activity against SF268 cells; format: functional; settings: Homo sapiens
[34] = test system: DU-145; test: Antitumor activity against DU145 cells; format: functional; settings: Homo sapiens
[35] = test system: COLO 205; test: Antitumor activity against COLO205 cells; format: functional; settings: Homo sapiens
[36] = test system: M14; test: Antitumor activity against M14 cells; format: functional; settings: Homo sapiens
[37] = test system: CCRF-CEM; test: Antitumor activity against CCRF-CEM cells; format: functional; settings: Homo sapiens
[38] = test system: SR; test: Antitumor activity against SR cells; format: functional; settings: Homo sapiens; outline: as §1
[39] = test system: SK-OV-3; test: Antitumor activity against SKOV3 cells; format: functional; settings: Homo sapiens; outline: as §1
[40] = test system: MDA-MB-231; test: Antitumor activity against MDA-MB-231 cells; format: functional; settings: Homo sapiens
[41] = read-out: Log LC50 (the source's name) (converted)

`CC(=O)Nc1ccc(S(=O)(=O)NNC(=O)c2cccnc2Nc2ccc(Cl)cc2)cc1` showed a GI50 [1] of 36.3 µM, a CC50 [1, 41] of over 100 µM and a TGI ([1]; read-out: Log TGI (converted)) of over 100 µM. It also gave a GI50 [2] of 24 µM, an LC50 [2] of over 100 µM and a TGI ([2]; read-out: Log TGI (converted)) of over 100 µM. For the same compound, the GI50 [3] was 4.17 µM, the CC50 [3, 41] was over 100 µM and the TGI ([3]; read-out: Log TGI (converted)) was over 100 µM. For the same compound, the GI50 [4] was 8.51 µM, the LC50 [4] was over 100 µM and the TGI ([4]; read-out: Log TGI (converted)) was over 100 µM. For the same compound, the GI50 [5] was 18.6 µM, the LC50 [5] was over 100 µM and the TGI ([5]; read-out: Log TGI (converted)) was over 100 µM. It also gave a GI50 [6] of 52.5 µM, an LC50 [6] of over 100 µM and a TGI ([6]; read-out: Log TGI (converted)) of 75.9 µM. For the same compound, the GI50 [7] was 3.24 µM, the LC50 [7] was over 100 µM and the TGI ([7]; read-out: Log TGI (converted)) was over 100 µM. The GI50 [8] was over 100 µM, the CC50 [8, 41] was over 100 µM and the TGI ([8]; read-out: Log TGI (converted)) was over 100 µM. It also gave a GI50 [9] of 13.8 µM, an LC50 [9] of over 100 µM and a TGI ([9]; read-out: Log TGI (converted)) of over 100 µM. It also gave a GI50 [10] of 5.5 µM, a CC50 [10, 41] of over 100 µM and a TGI ([10]; read-out: Log TGI (converted)) of over 100 µM. It also gave an MIC [11] of over 25 µg/mL, a GI50 [12] of 37.2 µM and an LC50 [12] of over 100 µM. The TGI ([12]; read-out: Log TGI (converted)) was over 100 µM, the GI50 [13] was 50.1 µM and the LC50 [13] was over 100 µM. The TGI ([13]; read-out: Log TGI (converted)) was over 100 µM, the MIC [14] was 17 µg/mL (≈ 37 µM) and the GI50 [15] was 24 µM. It also gave an LC50 [15] of over 100 µM, a TGI ([15]; read-out: Log TGI (converted)) of over 100 µM and a GI50 [16] of 4.37 µM. For the same compound, the LC50 [16] was over 100 µM, the TGI ([16]; read-out: Log TGI (converted)) was over 100 µM and the MIC [17] was 18 µg/mL (≈ 39.1 µM). It also gave a GI50 [18] of 89.1 µM, an LC50 [18] of over 100 µM and a TGI ([18]; read-out: Log TGI (converted)) of over 100 µM. The GI50 [19] was over 100 µM, the CC50 [19, 41] was over 100 µM and the TGI ([19]; read-out: Log TGI (converted)) was over 100 µM. The GI50 [20] was 3.47 µM, the CC50 [20, 41] was over 100 µM and the TGI ([20]; read-out: Log TGI (converted)) was over 100 µM. It also gave a GI50 [21] of 24 µM, a CC50 [21, 41] of over 100 µM and a TGI ([21]; read-out: Log TGI (converted)) of over 100 µM. The GI50 [22] was 3.98 µM, the LC50 [22] was over 100 µM and the TGI ([22]; read-out: Log TGI (converted)) was over 100 µM. The GI50 [23] was over 100 µM, the CC50 [23, 41] was over 100 µM and the TGI ([23]; read-out: Log TGI (converted)) was over 100 µM. The GI50 [24] was 5.62 µM, the LC50 [24] was over 100 µM and the TGI ([24]; read-out: Log TGI (converted)) was over 100 µM. The GI50 [25] was 8.32 µM, the LC50 [25] was over 100 µM and the TGI ([25]; read-out: Log TGI (converted)) was over 100 µM. The GI50 [26] was 14.1 µM, the CC50 [26, 41] was over 100 µM and the TGI ([26]; read-out: Log TGI (converted)) was over 100 µM. For the same compound, the GI50 [27] was 32.4 µM, the LC50 [27] was over 100 µM and the TGI ([27]; read-out: Log TGI (converted)) was over 100 µM. For the same compound, the GI50 [28] was 9.12 µM, the LC50 [28] was over 100 µM and the TGI ([28]; read-out: Log TGI (converted)) was over 100 µM. It also gave a GI50 [29] of 7.24 µM, an LC50 [29] of over 100 µM and a TGI ([29]; read-out: Log TGI (converted)) of over 100 µM. It also gave a GI50 [30] of 9.77 µM, an LC50 [30] of over 100 µM and a TGI ([30]; read-out: Log TGI (converted)) of over 100 µM. It also gave a GI50 [31] of 47.9 µM, an LC50 (lethal concentration, 50%) [31] of over 100 µM and a TGI ([31]; read-out: Log TGI (converted)) of over 100 µM. The GI50 [32] was 49 µM, the LC50 [32] was over 100 µM and the TGI ([32]; read-out: Log TGI (converted)) was over 100 µM. The GI50 [33] was 21.9 µM, the LC50 [33] was over 100 µM and the TGI ([33]; read-out: Log TGI (converted)) was over 100 µM. For the same compound, the GI50 [34] was 34.7 µM, the LC50 [34] was over 100 µM and the TGI ([34]; read-out: Log TGI (converted)) was over 100 µM. The GI50 [35] was 10.2 µM, the LC50 [35] was over 100 µM and the TGI ([35]; read-out: Log TGI (converted)) was 57.5 µM. For the same compound, the GI50 [36] was 11.5 µM, the LC50 [36] was over 100 µM and the TGI ([36]; read-out: Log TGI (converted)) was over 100 µM. For the same compound, the LC50 [37] was over 100 µM, the TGI ([37]; read-out: Log TGI (converted)) was over 100 µM and the GI50 ([37]; read-out: pGI50 (converted)) was 21.4 µM. The GI50 [38] was 6.31 µM, the LC50 [38] was over 100 µM and the TGI ([38]; read-out: Log TGI (converted)) was over 100 µM. For the same compound, the GI50 [39] was 57.5 µM, the CC50 [39, 41] was over 100 µM and the TGI ([39]; read-out: Log TGI (converted)) was over 100 µM. The GI50 [40] was 41.7 µM, the LC50 [40] was over 100 µM and the TGI ([40]; read-out: Log TGI (converted)) was over 100 µM.
